Experimental data as given in ChEMBL document CHEMBL1159377, “Synthetic approach to exo-endo cross-conjugated cyclohexadienones and its application to the syntheses of dehydrobrachylaenolide, isodehydrochamaecynone, and trans-isodehydrochamaecynone” (J Nat Prod, 2003).

Legend:
[1] = test system: Coptotermes formosanus; test: Insecticidal activity against Coptotermes formosanus assessed as mortality at 100 ppm after 5 days by filter paper contact method relative to control; assay type: functional
[2] = test system: Coptotermes formosanus; test: Insecticidal activity against Coptotermes formosanus assessed as mortality at 100 ppm after 2 days by filter paper contact method relative to control; assay type: functional
[3] = test system: Coptotermes formosanus; test: Insecticidal activity against Coptotermes formosanus assessed as mortality at 1000 ppm after 5 days by filter paper contact method relative to control; assay type: functional
[4] = test system: Coptotermes formosanus; test: Insecticidal activity against Coptotermes formosanus assessed as mortality at 1000 ppm after 1 day by filter paper contact method relative to control; assay type: functional
[5] = test system: Coptotermes formosanus; test: Insecticidal activity against Coptotermes formosanus assessed as mortality at 100 ppm after 1 day by filter paper contact method relative to control; assay type: functional
[6] = test system: Coptotermes formosanus; test: Insecticidal activity against Coptotermes formosanus assessed as mortality at 1000 ppm after 2 days by filter paper contact method relative to control; assay type: functional
[7] = test system: A549; test: Inhibition of IL-1-beta-induced ICAM1 protein expression in human A549 cells treated for 1 hr before IL1-beta challenge for 6 hrs; assay type: functional, cell-based
Outline: (§1)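 A549 cells at 3 × 10⁴/well pretreated with compound 1 h, then IL-1β at 0.25 ng/mL final for 6 h. Cells fixed in 1% paraformaldehyde and blocked with 1% BSA overnight. Mouse anti-human ICAM-1 and peroxidase anti-mouse IgG each 60 min at 37 °C. o-Phenylenediamine/H₂O₂ substrate (citrate pH 5.3), 20 min dark, A415. Expression normalised between IL-1β-treated and unstimulated wells. Triplicate.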

[8] = test system: Coptotermes formosanus; test: Insecticidal activity against Coptotermes formosanus assessed as mortality at 1000 ppm after 7 days by filter paper contact method relative to control; assay type: functional
[9] = test system: Coptotermes formosanus; test: Insecticidal activity against Coptotermes formosanus assessed as mortality at 100 ppm after 7 days by filter paper contact method relative to control; assay type: functional
[10] = test system: A549; test: Inhibition of IL-1-beta-induced ICAM1 protein expression in human A549 cells at 1 uM treated for 1 hr before IL1-beta challenge for 6 hrs relative to control; assay type: functional; outline: as §1
[11] = Cytotoxicity against human A549 cells after 24 hrs at 320 uM by MTT assay relative to control; assay type: cell-based; conditions: read-out: T/C
Outline: (§2)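 A549 lung carcinoma cells grown in RPMI 1640 with 10% fetal calf serum, 50 µM 2-mercaptoethanol and penicillin-streptomycin-neomycin. Cells incubated with or without compound for 24 h, with MTT (500 µg/mL) present for the last 4 h. Formazan solubilised overnight in 5% SDS, absorbance read at 595 nm. Viability (%) = (sample − background)/(control − background) × 100. Triplicate cultures, mean ± SD.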

[12] = Cytotoxicity against human A549 cells after 24 hrs at 32 uM by MTT assay relative to control; assay type: cell-based; conditions: read-out: T/C; outline: as §2
[13] = Cytotoxicity against human A549 cells after 24 hrs at 10 uM by MTT assay relative to control; assay type: cell-based; conditions: read-out: T/C; outline: as §2
[14] = test system: A549; test: Inhibition of IL-1-beta-induced ICAM1 protein expression in human A549 cells at 1000 uM treated for 1 hr before IL1-beta challenge for 6 hrs relative to control; assay type: functional; outline: as §1
[15] = test system: A549; test: Inhibition of IL-1-beta-induced ICAM1 protein expression in human A549 cells at 3.2 uM treated for 1 hr before IL1-beta challenge for 6 hrs relative to control; assay type: functional; outline: as §1
[16] = Cytotoxicity against human A549 cells after 24 hrs at 1 uM by MTT assay relative to control; assay type: cell-based; conditions: read-out: T/C; outline: as §2
[17] = test system: A549; test: Inhibition of IL-1-beta-induced ICAM1 protein expression in human A549 cells at 10 uM treated for 1 hr before IL1-beta challenge for 6 hrs relative to control; assay type: functional; outline: as §1
[18] = test system: A549; test: Cytotoxicity against human A549 cells after 24 hrs by MTT assay; assay type: cell-based; conditions: A549, 24 h
Outline: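 A549 cells (RPMI 1640, 10% FCS, 50 µM 2-mercaptoethanol, antibiotics) incubated with test compound 24 h; MTT 500 µg/mL pulsed for final 4 h; formazan dissolved in 5% SDS overnight; absorbance 595 nm. Viability % = (sample − background)/(control − background) × 100. Triplicate cultures.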

[19] = test system: A549; test: Inhibition of IL-1-beta-induced ICAM1 protein expression in human A549 cells at 100 uM treated for 1 hr before IL1-beta challenge for 6 hrs relative to control; assay type: functional; outline: as §1
[20] = Cytotoxicity against human A549 cells after 24 hrs at 100 uM by MTT assay relative to control; assay type: cell-based; conditions: read-out: T/C; outline: as §2
[21] = test system: A549; test: Inhibition of IL-1-beta-induced ICAM1 protein expression in human A549 cells at 320 uM treated for 1 hr before IL1-beta challenge for 6 hrs relative to control; assay type: functional; outline: as §1
[22] = Cytotoxicity against human A549 cells after 24 hrs at 1000 uM by MTT assay relative to control; assay type: cell-based; conditions: read-out: T/C; outline: as §2
[23] = Cytotoxicity against human A549 cells after 24 hrs at 3.2 uM by MTT assay relative to control; assay type: cell-based; conditions: read-out: T/C; outline: as §2
[24] = test system: A549; test: Inhibition of IL-1-beta-induced ICAM1 protein expression in human A549 cells at 32 uM treated for 1 hr before IL1-beta challenge for 6 hrs relative to control; assay type: functional; outline: as §1

Compound | Activity [1] [%] | Activity [2] [%] | Activity [3] [%] | Activity [4] [%] | Activity [5] [%] | Activity [6] [%] | IC50 [7] [µM] | other results
C#C[C@@H]1CC[C@@]2(C)C=CC(=O)C(=C)[C@@H]2C1 | 17 | 3 | 100 | 33 | 0 | 93 |  | 
C[C@@H]1C(=O)O[C@@H]2[C@H]1CC[C@@]1(C)CCC(=O)[C@@H](C)[C@H]21 |  |  |  |  |  |  | > 1000 | 
C#C[C@@H]1CC[C@@]2(C)CCC(=O)[C@@H](C)[C@@H]2C1 | 0 | 0 | 100 | 0 | 0 | 93 |  | 
C#C[C@@H]1CC[C@@]2(C)C=CC(=O)C(C)=C2C1 [DEHYDROCHAMAECYNONE] | 7 | 0 | 100 | 13 | 0 | 90 |  | 
C#C[C@@H]1CC[C@@]2(C)C=CC(=O)[C@@H](C)[C@H]2C1 [CHAMAECYNONE] | 27 | 0 | 100 | 27 | 0 | 97 |  | Activity [8]: 100%; Activity [9]: 87%
C#C[C@@H]1CC[C@@]2(C)C=CC(=O)[C@@H](C)[C@@H]2C1 | 43 | 0 | 100 | 80 | 0 | 97 |  | Activity [8]: 100%; Activity [9]: 100%
C=C1C(=O)C=C[C@]2(C)CC[C@H]3C(=C)C(=O)O[C@H]3[C@@H]12 [DEHYDROBRACHYLAENOLIDE] |  |  |  |  |  |  | 3 | T/C [10]: 75.5%; viability at 24 h, 320 µM [11]: 28.6%; viability at 24 h, 32 µM [12]: 68.8%; viability at 24 h, 10 µM [13]: 93.8%; T/C [14]: -3.3%; T/C [15]: 44.4%; viability at 24 h, 1 µM [16]: 100%; T/C [17]: 1.1%; IC50 [18]: 55 µM; T/C [19]: -0.3%; viability at 24 h, 100 µM [20]: 29.3%; Activity [7]: Dose-dependent effect; T/C [21]: -1.4%; viability at 24 h, 1000 µM [22]: 11.8%; viability at 24 h, 3.2 µM [23]: 90.8%; T/C [24]: 0.1%
C=C1C(=O)O[C@H]2[C@H]3[C@H](C)C(=O)C=C[C@]3(C)CC[C@@H]12 [TUBERIFERINE] |  |  |  |  |  |  | 7.4 | 
C=C1C(=O)O[C@H]2[C@H]3[C@H](C)C(=O)CC[C@]3(C)CC[C@@H]12 |  |  |  |  |  |  | 17 | 
